Laboratory results as given in ChEMBL document CHEMBL1147175, “Synthesis of dioxane-based antiviral agents and evaluation of their biological activities as inhibitors of Sindbis virus replication” (Bioorg Med Chem, 2007).
Activity calls are given as the source filed them. No cut-off for these calls is given here.

Tests used:
[1] = Cytotoxicity against BHK cells by XTT assay; type: cell-based, Mesocricetus auratus; conditions: hamster
Method in brief: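 Uninfected BHK cells were treated with a range of compound concentrations. Viability was read with an XTT colorimetric kit, where mitochondrial dehydrogenases form a coloured product read at 450 nm.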

Sindbis virus [2] = experiment: Antiviral activity against Sindbis virus replication in BHK cells at 10^-3 mM after 12 hrs by luciferase assay
Sindbis virus [3] = experiment: Antiviral activity against Sindbis virus replication in BHK cells after 12 hrs by luciferase assay; type: functional, organism-based
Method in brief: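 BHK cells grown to confluency were infected with luciferase-reporter Sindbis virus (SIN-IRES-Luc) at MOI below 1. Medium containing compound below cytotoxic concentrations was then added, and cells were incubated 12 h at 37 °C. Luciferase was measured in cell extracts by luminometer. EC50 is the concentration giving a 50% reduction in virus production.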

[4] = Therapeutic index, ratio of EC50 for Sindbis virus to CC50 for BHK cells; type: cell-based; conditions: hamster, read-out: TI
Method in brief: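 Therapeutic index was calculated as the […] (XTT viability of uninfected BHK cells).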

Sindbis virus [5] = experiment: Antiviral activity against Sindbis virus replication in BHK cells after 12 hrs by luciferase assay
[6] = in the assay text read “luciferase assay” for “XTT assay”

| Structure (SMILES) | CC50 [1] [µM] | Activity (Sindbis virus [2]) | EC50 (Sindbis virus [3]; [6]) [µM] | further results |
| --- | --- | --- | --- | --- |
| c1ccc(CCCC[C@@H]2COCCO2)cc1 | > 1000 | inactive | – | – |
| OCC[C@H]1COCCO1 | > 1000 | inactive | – | – |
| C1CSC(C[C@H]2COCCO2)SC1 | > 1000 | – | 1000 | – |
| C(C[C@@H]1COCCO1)C[C@@H]1COCCO1 | > 1000 | – | 14 | selectivity ratio [4]: > 71 |
| OC(CC[C@@H]1COCCO1)C[C@@H]1COCCO1 (stereo not given in full) | > 1000 | inactive | – | – |
| CON=C(C[C@@H]1COCCO1)C[C@@H]1COCCO1 | > 1000 | inactive | – | – |
| OC[C@H]1COCCO1 | > 5000 | – | 1500 | – |
| O=C(C[C@@H]1COCCO1)C[C@@H]1COCCO1 | > 1000 | inactive | – | – |
| O=C(CCC[C@@H]1COCCO1)C[C@@H]1COCCO1 | – | inactive | – | – |
| C(CC[C@@H]1COCCO1)CC[C@@H]1COCCO1 | > 1000 | – | 1500 | – |
| OC[C@@H]1COCCO1 | > 1000 | – | 3.4 | selectivity ratio [4]: > 294 |
| C(CC[C@@H]1COCCO1)C[C@@H]1COCCO1 | > 1000 | – | 1500 | – |
| OCC[C@@H]1COCCO1 | > 1000 | – | 1400 | – |
| O=C(CC[C@@H]1COCCO1)C[C@@H]1COCCO1 | > 1000 | inactive | – | – |
| COc1ccc(CCN(C)CCC[C@](C#N)(c2ccc(OC)c(OC)c2)C(C)C)cc1OC | – | – | 1300 | – |
| C(C[C@H]1COCCO1)C[C@H]1COCCO1 | > 1000 | inactive | – | – |
| C1CSC(C[C@H]2COCCO2)(C[C@@H]2COCCO2)SC1 | > 1000 | – | 29 | – |
| CC(O)[C@H]1COCCO1 (stereo not given in full) | 1000 | – | 99 | – |
| OC(C[C@@H]1COCCO1)C[C@@H]1COCCO1 | > 1000 | – | 670 | – |
| ICC[C@@H]1COCCO1 | > 1000 | – | 250 | – |
| O=CC[C@H]1COCCO1 | > 5000 | – | – | EC50 (Sindbis virus [3]): 460 µM |
| C1CSC(CC[C@@H]2COCCO2)(C[C@@H]2COCCO2)SC1 | > 1000 | inactive | – | – |
| ClCCOC[C@H]1CO1 | > 1000 | – | 1000 | – |
| ON=C(C[C@@H]1COCCO1)C[C@@H]1COCCO1 | > 1000 | inactive | – | – |
| C1CSC(C[C@H]2COCCO2)(C[C@H]2COCCO2)SC1 | > 1000 | inactive | – | – |
| ClCCOC[C@@H]1CO1 | > 5000 | – | – | EC50 (Sindbis virus [5]): 1000 µM |
| OCCC[C@@H]1COCCO1 | > 1000 | inactive | – | – |
| C1CSC(CC[C@@H]2COCCO2)SC1 | > 1000 | inactive | – | – |
| C(C[C@@H]1COCCO1)C[C@H]1COCCO1 (mixture of isomers) | > 1000 | inactive | – | – |
| CN(C)CCCN1c2ccccc2Sc2ccc(Cl)cc21 [CHLORPROMAZINE] | 100 | – | 8.2 | – |
